For series [1], the target named is Activated CDC42 kinase 1 (Homo sapiens) (UniProt Q07912). The experiment in a line: Inhibition of recombinant human ACK1 (1 to 389 residues) at 10 uM using EFPIYDFLPAKKK as substrate measured after 40 mins in presence of [gamma33P]ATP by scintillation counting method.
For series [2], the system named is Serine/threonine-protein kinase Sgk1 (Homo sapiens), O00141 [S422D]. The experiment in a line: Inhibition of recombinant human SGK S422D mutant (60 to end residues) at 10 uM using GRPRTSSFAEGKK as substrate measured after 40 mins in presence of [gamma33P]ATP by scintillation counting method.
Series [3] addresses Tyrosine-protein kinase ITK/TSK (Homo sapiens) (UniProt Q08881). The experiment in a line: Inhibition of recombinant human ITK (352 to 617 residues) at 10 uM using myelin basic protein as substrate measured after 40 mins in presence of [gamma33P]ATP by scintillation counting method.
In series [4] the target is Tyrosine-protein kinase Fyn (Homo sapiens) (UniProt P06241). The experiment in a line: Inhibition of recombinant full-length human FYN at 10 uM using Cdc2 peptide as substrate measured after 40 mins in presence of [gamma33P]ATP by scintillation counting method.
Series [5] relates to Tyrosine-protein kinase receptor UFO (Homo sapiens), P30530 [Q764R]. The experiment in a line: Inhibition of recombinant human AXL Q764R mutant (473 to end residues) at 10 uM using KKSRGDYMTMQIG as substrate measured after 40 mins in presence of [gamma33P]ATP by scintillation counting method.
Series [6] deals with Serine/threonine-protein kinase DCLK3 (Homo sapiens) (UniProt Q9C098). The experiment in a line: Inhibition of recombinant human DCAMKL3 (345 to end residues) at 10 uM using KKLNRTLSFAEPG as substrate measured after 40 mins in presence of [gamma33P]ATP by scintillation counting method.
For series [7], the system named is Mast/stem cell growth factor receptor Kit (Homo sapiens), P10721 [D816H]. The experiment in a line: Inhibition of recombinant human c-Kit D816H mutant (544 to end residues) at 10 uM using GGMEDIYFEFMGGKKK as substrate measured after 40 mins in presence of [gamma33P]ATP by scintillation counting method.
Series [8] has as its target PI3-kinase p110-alpha/p85-alpha (Homo sapiens) (UniProt P27986+P42336). The experiment in a line: Inhibition of recombinant full-length human PI3K p110alpha/p85alpha at 10 uM using phosphatidylinositol-4, 5-bisphosphate as substrate measured after 40 mins by fluorescence assay. The series is classed as protein-complex assay.
Series [9] concerns the target Casein kinase II subunit alpha (Homo sapiens) (UniProt P68400). The experiment in a line: Inhibition of recombinant full length human CK2alpha1 at 10 uM using RRRDDDSDDD as substrate measured after 40 mins in presence of [gamma33P]ATP by scintillation counting method.
The target in series [10] is Testis-specific serine/threonine-protein kinase 2 (Homo sapiens) (UniProt Q96PF2). The experiment in a line: Inhibition of recombinant full-length human TSSK2 at 10 uM using KKKVSRSGLYRSPSMPENLNRPR as substrate measured after 40 mins in presence of [gamma33P]ATP by scintillation counting method.
Series [11] concerns the target Transcription initiation factor TFIID subunit 1-like (Homo sapiens) (UniProt Q8IZX4). The experiment in a line: Inhibition of human TAF1L (1428 to end residues) using RRRFRPASPLRGPPK as substrate measured after 120 mins in presence of [gamma33P]ATP by scintillation counting method.
Series [12] has as its target Bromodomain and WD repeat-containing protein 1 (Homo sapiens) (UniProt Q9NSI6). The experiment in a line: Binding affinity to human partial length WDR9 bromodomain 2 (A1310 to E1430 residues) expressed in bacterial expression system at 1 uM by BROMOscan assay. A digest of the protocol: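 Outsourced competition-binding profiling (BROMOscan) at a single concentration of 1 µM against 32 recombinant bromodomains; binding expressed as percentage of control.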

In series [13] the target is Casein kinase I (Homo sapiens) (UniProt Q9HCP0+P78368+P48730+P49674+P48729). The experiment in a line: Inhibition of CK1 (unknown origin) at 10 uM. The series is classed as protein assay. An outline of the steps:
(§1)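 Kinase panel of 422 kinases screened by Eurofins KinaseProfiler at a single test-compound concentration of 10 µM.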

Series [14] is described as follows: Half life in Sprague-Dawley rat at 10 mg/kg, po administered via gavage by LC-MS/MS analysis. The series is classed as ADME, organism-based. Particulars: in vivo. An outline of the steps:
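Male Sprague-Dawley rats, 6–8 weeks old, given a single 10 mg/kg dose by oral gavage (vehicle 2.5% ethanol, 2.5% tween-80 in saline, pH 7.0). Serial jugular blood samples taken and centrifuged to plasma. Plasma protein-precipitated with acetonitrile containing internal standard, then analysed by LC-MS/MS. Noncompartmental fit gave T1/2.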

Series [15] has as its target Tyrosine-protein kinase receptor TYRO3 (Homo sapiens) (UniProt Q06418). The experiment in a line: Inhibition of human RSE (451 to end residues) using KVEKIGEGTYGVVYK as substrate measured after 40 mins in presence of [gamma33P]ATP by scintillation counting method. A digest of the protocol:
as §1

Series [16] has as its target Casein kinase II subunit alpha' (CK2alpha2, Homo sapiens) (UniProt P19784). The experiment in a line: Inhibition of recombinant full length human CK2alpha2 at 10 uM using RRRDDDSDDD as substrate measured after 40 mins in presence of [gamma33P]ATP by scintillation counting method.
The species named for series [17] is Mus musculus. The experiment in a line: Inhibition of recombinant mouse ABL L782P/G784R/W785L/L786V mutant (27 to end residues) at 10 uM using EAIYAAPFAKKK as substrate measured after 40 mins in presence of [gamma33P]ATP by scintillation counting method.
Series [18] addresses Tyrosine-protein kinase ZAP-70 (Homo sapiens) (UniProt P43403). The experiment in a line: Inhibition of recombinant full-length human ZAP70 at 10 uM using poly(Glu, Tyr) 4:1 as substrate measured after 40 mins in presence of [gamma33P]ATP by scintillation counting method.
The target in series [19] is Ephrin type-A receptor 3 (Homo sapiens) (UniProt P29320). The experiment in a line: Inhibition of recombinant human EphA3 (578 to end residues) at 10 uM using poly(Glu, Tyr) 4:1 as substrate measured after 40 mins in presence of [gamma33P]ATP by scintillation counting method.
Series [20] addresses Activin receptor type-1-like (Homo sapiens) (UniProt P37023). The experiment in a line: Inhibition of recombinant human ALK1 (142 to end residues) at 10 uM using casein as substrate measured after 40 mins in presence of [gamma33P]ATP by scintillation counting method.
Series [21] has as its target Serine/threonine-protein kinase PLK2 (Homo sapiens) (UniProt Q9NYY3). The experiment in a line: Inhibition of human Snk (65 to 409 residues) using casein as substrate measured after 40 mins in presence of [gamma33P]ATP by scintillation counting method. An outline of the steps: as §1
Series [22] addresses Bromodomain and PHD finger-containing protein 3 (Homo sapiens) (UniProt Q9ULD4). The experiment in a line: Binding affinity to human partial length BRPF3 (E588 to G701 residues) expressed in bacterial expression system at 1 uM by BROMOscan assay. A digest of the protocol:
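BROMOscan bromodomain cross-screen run by an outside service, compound at 1 µM against 32 recombinant bromodomains. Binding given as percent of control.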

Calls of active or inactive are those of the source. The rule behind the calls is not given here.

Sequence of Tyrosine-protein kinase ITK/TSK (Homo sapiens) (Q08881 whole entry, the tested form may be a part): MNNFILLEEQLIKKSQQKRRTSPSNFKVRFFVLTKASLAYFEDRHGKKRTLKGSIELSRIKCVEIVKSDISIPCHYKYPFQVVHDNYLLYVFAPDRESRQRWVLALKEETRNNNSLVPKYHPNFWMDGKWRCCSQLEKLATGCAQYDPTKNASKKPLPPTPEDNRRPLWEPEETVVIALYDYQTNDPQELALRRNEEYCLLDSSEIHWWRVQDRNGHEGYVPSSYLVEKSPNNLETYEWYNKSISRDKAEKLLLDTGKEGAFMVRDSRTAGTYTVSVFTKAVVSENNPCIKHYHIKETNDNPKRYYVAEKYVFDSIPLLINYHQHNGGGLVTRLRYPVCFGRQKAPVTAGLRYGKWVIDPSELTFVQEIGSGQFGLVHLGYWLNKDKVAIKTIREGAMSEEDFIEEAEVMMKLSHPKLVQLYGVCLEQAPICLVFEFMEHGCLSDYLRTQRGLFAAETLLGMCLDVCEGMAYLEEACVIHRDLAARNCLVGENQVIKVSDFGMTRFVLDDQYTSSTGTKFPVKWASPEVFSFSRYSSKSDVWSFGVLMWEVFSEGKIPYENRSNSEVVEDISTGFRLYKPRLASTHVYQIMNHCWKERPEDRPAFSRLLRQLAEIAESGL
Sequence of Transcription initiation factor TFIID subunit 1-like (Homo sapiens) (Q8IZX4 whole entry, the tested form may be a part): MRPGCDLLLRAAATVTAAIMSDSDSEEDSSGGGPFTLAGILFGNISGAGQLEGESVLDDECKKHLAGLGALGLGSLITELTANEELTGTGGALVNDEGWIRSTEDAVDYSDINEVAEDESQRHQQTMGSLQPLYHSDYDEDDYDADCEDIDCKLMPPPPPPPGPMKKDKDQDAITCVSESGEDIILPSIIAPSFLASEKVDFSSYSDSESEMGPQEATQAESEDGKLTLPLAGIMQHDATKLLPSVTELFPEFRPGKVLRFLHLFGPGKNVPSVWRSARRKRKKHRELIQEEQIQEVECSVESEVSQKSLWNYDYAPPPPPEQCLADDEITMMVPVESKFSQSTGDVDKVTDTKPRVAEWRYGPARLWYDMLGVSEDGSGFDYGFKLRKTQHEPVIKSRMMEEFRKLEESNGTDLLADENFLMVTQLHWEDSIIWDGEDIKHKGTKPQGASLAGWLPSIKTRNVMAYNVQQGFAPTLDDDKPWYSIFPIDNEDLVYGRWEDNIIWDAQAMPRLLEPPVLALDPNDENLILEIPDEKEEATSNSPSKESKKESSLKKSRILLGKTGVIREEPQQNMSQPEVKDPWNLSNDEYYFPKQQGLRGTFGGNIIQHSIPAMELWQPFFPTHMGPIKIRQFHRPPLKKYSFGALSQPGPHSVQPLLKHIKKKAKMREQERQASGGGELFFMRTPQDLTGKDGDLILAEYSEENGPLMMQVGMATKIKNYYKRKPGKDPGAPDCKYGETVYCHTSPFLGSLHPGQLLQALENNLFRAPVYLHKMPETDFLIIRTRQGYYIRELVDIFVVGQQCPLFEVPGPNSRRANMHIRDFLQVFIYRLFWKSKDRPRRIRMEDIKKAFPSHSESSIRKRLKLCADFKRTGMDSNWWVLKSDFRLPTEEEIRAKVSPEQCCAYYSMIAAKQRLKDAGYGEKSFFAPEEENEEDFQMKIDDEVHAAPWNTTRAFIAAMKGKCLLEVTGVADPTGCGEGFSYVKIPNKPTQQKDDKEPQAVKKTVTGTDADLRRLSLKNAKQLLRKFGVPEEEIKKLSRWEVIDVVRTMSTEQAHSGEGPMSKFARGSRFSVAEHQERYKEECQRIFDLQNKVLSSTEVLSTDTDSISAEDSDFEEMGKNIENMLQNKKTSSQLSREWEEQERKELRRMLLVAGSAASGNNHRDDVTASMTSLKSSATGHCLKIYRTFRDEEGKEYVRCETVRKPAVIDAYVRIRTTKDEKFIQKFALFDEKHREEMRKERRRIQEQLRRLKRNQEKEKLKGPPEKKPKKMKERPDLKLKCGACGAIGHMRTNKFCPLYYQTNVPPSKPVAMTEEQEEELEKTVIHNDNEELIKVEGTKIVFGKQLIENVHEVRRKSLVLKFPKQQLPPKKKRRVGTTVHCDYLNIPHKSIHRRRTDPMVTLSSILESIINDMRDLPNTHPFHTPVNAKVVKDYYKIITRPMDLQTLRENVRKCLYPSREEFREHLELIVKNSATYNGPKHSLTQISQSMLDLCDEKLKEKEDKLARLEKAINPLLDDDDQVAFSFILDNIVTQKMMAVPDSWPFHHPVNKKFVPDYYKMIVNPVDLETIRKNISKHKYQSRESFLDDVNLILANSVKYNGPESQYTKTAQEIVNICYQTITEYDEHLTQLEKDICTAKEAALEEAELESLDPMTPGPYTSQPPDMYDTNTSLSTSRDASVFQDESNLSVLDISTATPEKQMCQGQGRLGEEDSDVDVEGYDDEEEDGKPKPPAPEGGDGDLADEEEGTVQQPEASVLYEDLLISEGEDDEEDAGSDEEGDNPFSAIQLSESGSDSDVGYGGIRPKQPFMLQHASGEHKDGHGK
Sequence of Tyrosine-protein kinase receptor TYRO3 (Homo sapiens) (Q06418 whole entry): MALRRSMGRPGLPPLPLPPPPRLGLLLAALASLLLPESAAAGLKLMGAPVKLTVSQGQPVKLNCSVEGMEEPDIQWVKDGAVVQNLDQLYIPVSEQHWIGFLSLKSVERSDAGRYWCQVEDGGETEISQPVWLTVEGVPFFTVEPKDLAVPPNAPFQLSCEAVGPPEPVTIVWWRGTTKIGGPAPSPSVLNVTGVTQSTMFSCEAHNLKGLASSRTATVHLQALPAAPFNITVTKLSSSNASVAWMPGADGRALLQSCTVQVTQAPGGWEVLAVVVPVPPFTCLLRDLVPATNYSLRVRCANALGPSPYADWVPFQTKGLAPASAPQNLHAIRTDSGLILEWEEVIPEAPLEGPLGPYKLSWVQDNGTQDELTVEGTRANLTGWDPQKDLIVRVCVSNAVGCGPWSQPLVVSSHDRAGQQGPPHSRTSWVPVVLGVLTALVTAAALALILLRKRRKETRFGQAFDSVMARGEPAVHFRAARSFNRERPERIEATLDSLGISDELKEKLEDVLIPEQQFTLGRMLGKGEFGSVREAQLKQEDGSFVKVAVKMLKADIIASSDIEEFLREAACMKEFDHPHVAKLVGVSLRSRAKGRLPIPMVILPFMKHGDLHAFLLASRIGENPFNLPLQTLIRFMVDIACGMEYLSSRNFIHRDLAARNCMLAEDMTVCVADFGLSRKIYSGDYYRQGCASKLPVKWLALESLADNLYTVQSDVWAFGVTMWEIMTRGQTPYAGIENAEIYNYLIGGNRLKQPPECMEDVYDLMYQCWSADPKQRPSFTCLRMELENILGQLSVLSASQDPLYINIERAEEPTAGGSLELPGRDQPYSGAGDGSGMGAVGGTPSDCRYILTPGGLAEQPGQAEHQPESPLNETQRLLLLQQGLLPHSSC
Sequence of Tyrosine-protein kinase receptor UFO (Homo sapiens), P30530 [Q764R] (P30530 whole entry Q764R): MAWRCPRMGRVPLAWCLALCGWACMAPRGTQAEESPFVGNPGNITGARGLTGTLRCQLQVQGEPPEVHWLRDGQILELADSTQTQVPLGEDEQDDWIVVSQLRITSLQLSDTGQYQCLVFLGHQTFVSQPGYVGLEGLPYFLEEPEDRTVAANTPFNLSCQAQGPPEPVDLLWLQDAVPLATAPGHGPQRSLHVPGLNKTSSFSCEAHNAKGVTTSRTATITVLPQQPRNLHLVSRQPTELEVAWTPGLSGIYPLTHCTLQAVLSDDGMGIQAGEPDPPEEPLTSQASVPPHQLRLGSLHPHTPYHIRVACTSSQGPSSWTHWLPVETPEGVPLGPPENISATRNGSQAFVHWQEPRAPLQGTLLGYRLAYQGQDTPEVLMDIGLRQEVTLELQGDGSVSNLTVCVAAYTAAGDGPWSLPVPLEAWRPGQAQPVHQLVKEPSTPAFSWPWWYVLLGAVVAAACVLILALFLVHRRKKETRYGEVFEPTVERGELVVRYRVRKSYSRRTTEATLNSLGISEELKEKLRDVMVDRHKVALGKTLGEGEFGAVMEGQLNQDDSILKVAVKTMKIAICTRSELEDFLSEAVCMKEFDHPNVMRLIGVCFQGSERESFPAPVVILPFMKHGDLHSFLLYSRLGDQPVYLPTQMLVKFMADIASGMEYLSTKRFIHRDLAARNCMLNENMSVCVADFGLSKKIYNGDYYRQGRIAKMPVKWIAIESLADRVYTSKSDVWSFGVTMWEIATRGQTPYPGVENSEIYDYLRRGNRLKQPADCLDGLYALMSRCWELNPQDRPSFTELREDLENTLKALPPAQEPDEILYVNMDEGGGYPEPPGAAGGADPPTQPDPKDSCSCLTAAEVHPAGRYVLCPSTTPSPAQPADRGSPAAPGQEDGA
Sequence of Serine/threonine-protein kinase PLK2 (Homo sapiens) (Q9NYY3 whole entry, looked up, the tested form may be a part): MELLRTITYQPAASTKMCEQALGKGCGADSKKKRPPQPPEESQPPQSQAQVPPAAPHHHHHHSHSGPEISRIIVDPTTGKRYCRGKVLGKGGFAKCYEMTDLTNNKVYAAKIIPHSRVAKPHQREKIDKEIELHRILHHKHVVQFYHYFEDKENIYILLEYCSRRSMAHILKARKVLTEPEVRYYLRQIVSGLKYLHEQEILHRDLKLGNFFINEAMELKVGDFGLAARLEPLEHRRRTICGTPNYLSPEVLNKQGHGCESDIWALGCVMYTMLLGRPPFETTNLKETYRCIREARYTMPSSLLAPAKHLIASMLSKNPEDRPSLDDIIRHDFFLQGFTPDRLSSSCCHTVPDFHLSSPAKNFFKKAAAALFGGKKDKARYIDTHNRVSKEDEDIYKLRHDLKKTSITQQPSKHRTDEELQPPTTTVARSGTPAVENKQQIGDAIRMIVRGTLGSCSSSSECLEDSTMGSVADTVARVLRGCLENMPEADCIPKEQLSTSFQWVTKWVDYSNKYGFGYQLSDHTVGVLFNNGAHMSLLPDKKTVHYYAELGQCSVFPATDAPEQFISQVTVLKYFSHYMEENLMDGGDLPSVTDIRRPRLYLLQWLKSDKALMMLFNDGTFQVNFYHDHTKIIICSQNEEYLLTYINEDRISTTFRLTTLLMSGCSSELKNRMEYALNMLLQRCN

What is called half-life is the time in which the quantity being followed falls by half. For the compound `CN1C[C@H](Nc2nc3cc[nH]c3c(=O)n2C)C[C@H](c2ccc3c(c2)OCCO3)C1`, the inhibition result in [1], in series [2], in series [3], in series [4], in series [5] and in series [6] was “inactive” each time. Further, the inhibition result in series [7], in series [8], in series [9], in series [10], in series [11] and in series [13] was “inactive” throughout. Moreover, the inhibition entry in series [15], in [16], in [17], in series [18], in [19] and in series [20] was “inactive” in each case. Further, the inhibition result in [21] is “inactive”. Moreover, the outcome in series [12] was inactive. Further, the half-life in series [14] was 1.51 h. For the same compound, the result in [22] was Active.

The record behind these values is ChEMBL document CHEMBL4350961, “Discovery of Pyrrolo[3,2- d]pyrimidin-4-one Derivatives as a New Class of Potent and Cell-Active Inhibitors of P300/CBP-Associated Factor Bromodomain” (J Med Chem, 2019).
